Data published in ChEMBL document CHEMBL3044975, “Hybrid ubiquinone: novel inhibitor of mitochondrial complex I” (Biochim Biophys Acta, 2002).

Key:
[1] = molecular target: T1, NADH-ubiquinone oxidoreductase chain 1 (Bos taurus, UniProt P03887); assay: Inhibition of Bos taurus (bovine) mitochondrial complex 1 assessed as reduction in enzyme activity by NADH-DU oxidoreductase assay
Method in brief: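 Bovine heart submitochondrial particles (SMP) at 30 µg protein/ml. 50 µM decyl ubiquinone is the acceptor. SMP are preincubated with the HU for 5 min, then 50 µM NADH is added. NADH oxidation is read at 340 nm, 30 °C. IC50 from two independent experiments.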

[2] = molecular target: T1, NADH-ubiquinone oxidoreductase chain 1; assay: Inhibition of Bos taurus (bovine) mitochondrial complex 1 assessed as reduction in enzyme activity by NADH-DB oxidoreductase assay

T1 sequence (P03887 whole entry): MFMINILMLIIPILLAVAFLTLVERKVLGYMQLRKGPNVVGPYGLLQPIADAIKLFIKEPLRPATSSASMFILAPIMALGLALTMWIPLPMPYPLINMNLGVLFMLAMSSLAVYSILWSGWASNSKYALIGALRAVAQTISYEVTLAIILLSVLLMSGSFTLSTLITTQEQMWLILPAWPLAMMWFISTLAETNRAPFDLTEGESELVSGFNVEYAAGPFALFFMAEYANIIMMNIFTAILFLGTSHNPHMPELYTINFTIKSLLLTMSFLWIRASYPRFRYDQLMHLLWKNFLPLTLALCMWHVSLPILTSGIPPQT

Row | SMILES | IC50 [1] | IC50 [2]
1 | CCCCCCCCCCC(=O)N(C)CC1=C(C)C(=O)C(OC)=C(OC)C1=O | 6.2 µM | 11.8 µM
2 | COC1=C(OC)C(=O)C(CCN(C)C(=O)c2ccc(Oc3ccc(C(C)(C)C)cc3)cc2)=C(C)C1=O | 0.76 µM | 0.47 µM
3 | CN(C)C(=O)c1ccc(Oc2ccc(C(C)(C)C)cc2)cc1 | – | 0.65 µM
4 | CCCCc1ccc(Oc2ccc(C(=O)N(C)CC3=C(C)C(=O)C(OC)=C(OC)C3=O)cc2)cc1 | 0.84 µM | 0.97 µM
5 | C/C=C(\C)[C@H](O)[C@H](C)/C=C(C)/C=C/C/C(C)=C/Cc1nc(OC)c(OC)c(O)c1C [PIERICIDIN A] | – | 0.003 µM
6 | COC1=C(OC)C(=O)C(CN(C)C(=O)c2ccc(Oc3ccc(C(C)(C)C)cc3)cc2)=C(C)C1=O | 0.088 µM | 0.077 µM
7 | COC1=C(OC)C(=O)C(CC(=O)N(C)c2ccc(Oc3ccc(C(C)(C)C)cc3)cc2)=C(C)C1=O | 2 µM | 1.8 µM
8 | COC1=C(OC)C(=O)C(CNC(=O)c2ccc(Oc3ccc(C(C)(C)C)cc3)cc2)=C(C)C1=O | 0.53 µM | 0.34 µM
9 | COC1=C(OC)C(=O)C(CCCCCCN(C)C(=O)c2ccc(Oc3ccc(C(C)(C)C)cc3)cc2)=C(C)C1=O | 0.61 µM | 1.1 µM
10 | CCN(CC1=C(C)C(=O)C(OC)=C(OC)C1=O)C(=O)c1ccc(Oc2ccc(C(C)(C)C)cc2)cc1 | 0.63 µM | 0.37 µM
